The record followed here is paper PMC7870562 (Bioorganic chemistry, 2020).

Assay [1] has as its system A431 cells. The experiment in a line: MTT cytotoxicity / cell viability assay, A431. The assay is classed as cell-based, human. The settings on record: for IC50: Homo sapiens, A-431, 48 h; for selectivity index: IC50 HaCaT / IC50 A431. The method in brief: (§1)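 Cells in 5–10% FBS/DMEM were seeded at 5×10³ per well, refed at 24 h and grown to 70% confluence. They were treated for 48 h at 37°C, 5% CO2 with two-fold serial dilutions of test compound in DMSO (≤0.1%), […], in 8–10 repeats. After MTT, absorbance was read at 562 nm. Viability was expressed relative to DMSO controls and IC50 derived by nonlinear regression. Data are mean ± SD of ≥5 independent experiments in octuplicates.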

For another assay, the system named is SK-Mel-28 cells. The experiment in a line: MTT cytotoxicity / cell viability assay, SK-Mel-28. The assay is classed as cell-based, human. The conditions noted are these: for IC50: Homo sapiens, SK-MEL-28, 48 h; for selectivity index: IC50 melanocytes / IC50 SK-Mel-28. The essentials:
as §1

Another assay relates to HaCaT. The experiment in a line: MTT cytotoxicity / cell viability assay, HaCaT keratinocytes. The assay is classed as cell-based. The conditions noted are these: Homo sapiens, 48 h. The method in brief:
as §1

Assay [2] deals with A375 cells. The assay is described as follows: MTT cytotoxicity / cell viability assay, A375. The assay is classed as cell-based, human. The conditions noted are these: for IC50: Homo sapiens, A-375, 48 h; for selectivity index: IC50 melanocytes / IC50 A375. The method in brief:
as §1

In another assay the test system is Melanocyte. The assay is described as follows: MTT cytotoxicity / cell viability assay, normal melanocytes. The conditions noted are these: Homo sapiens, 48 h. Format: cell-based. The essentials:
as §1

A further assay deals with UWBCC1 cells. The assay is described as follows: MTT cytotoxicity / cell viability assay, UWBCC1. The assay is classed as cell-based, human. The conditions noted are these: for IC50: Homo sapiens, 48 h; for selectivity index: IC50 HaCaT / IC50 UWBCC1. The essentials: as §1
The target of a further assay is CDK2/Cyclin A (Homo sapiens, UniProt P24941). The assay is described as follows: In vitro kinase activity assay. The assay is classed as biochemical. The conditions noted are these: 10-dose, three-fold serial dilution from 100 μM. The essentials:
(§2)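 Kinase profiling was run at Reaction Biology. IC50 values came from 10-dose mode, three-fold serial dilutions starting at 100 μM. Reference inhibitors were co-assayed at 1 and 10 μM.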

For the next assay, the target named is c-Kit (Homo sapiens, UniProt P10721). The assay is described as follows: In vitro kinase activity assay. Format: biochemical. The method in brief: as §2
Chain of c-Kit (P10721 26-976): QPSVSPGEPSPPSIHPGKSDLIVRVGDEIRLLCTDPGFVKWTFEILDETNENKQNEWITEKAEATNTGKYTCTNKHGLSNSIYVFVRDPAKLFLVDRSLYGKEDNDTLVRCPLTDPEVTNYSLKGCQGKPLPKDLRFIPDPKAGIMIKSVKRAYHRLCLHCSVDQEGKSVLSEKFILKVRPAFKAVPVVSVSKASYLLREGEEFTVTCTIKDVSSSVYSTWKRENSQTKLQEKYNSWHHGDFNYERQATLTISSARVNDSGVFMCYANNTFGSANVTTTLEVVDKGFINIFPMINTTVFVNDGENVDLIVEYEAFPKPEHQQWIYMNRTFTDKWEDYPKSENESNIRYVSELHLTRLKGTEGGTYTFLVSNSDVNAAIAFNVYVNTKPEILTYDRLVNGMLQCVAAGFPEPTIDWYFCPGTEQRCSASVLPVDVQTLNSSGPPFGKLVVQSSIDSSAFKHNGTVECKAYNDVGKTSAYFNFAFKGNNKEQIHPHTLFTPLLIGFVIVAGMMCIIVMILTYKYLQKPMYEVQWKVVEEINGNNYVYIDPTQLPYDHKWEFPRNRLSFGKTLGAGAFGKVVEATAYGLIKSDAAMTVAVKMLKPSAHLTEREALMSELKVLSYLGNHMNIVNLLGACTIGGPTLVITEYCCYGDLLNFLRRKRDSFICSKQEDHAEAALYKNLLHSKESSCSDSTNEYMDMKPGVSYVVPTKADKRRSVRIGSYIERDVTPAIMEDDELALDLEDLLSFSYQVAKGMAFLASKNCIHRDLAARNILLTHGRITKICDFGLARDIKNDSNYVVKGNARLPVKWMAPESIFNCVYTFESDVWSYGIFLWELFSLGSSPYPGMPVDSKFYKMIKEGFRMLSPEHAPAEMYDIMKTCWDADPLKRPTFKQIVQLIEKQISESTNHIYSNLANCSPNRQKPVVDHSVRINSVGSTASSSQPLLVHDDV
Another assay concerns the target mTOR/FRAP1 (Homo sapiens, UniProt P42345). The assay is described as follows: In vitro kinase activity assay. Format: biochemical. The method in brief:
as §2

Assay [3] relates to A375 cells. The experiment in a line: DAPI staining of apoptotic nuclei, A375. The assay is classed as cell-based, human. The essentials: (§3)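 Equal numbers of cells were seeded in T-25 flasks and exposed to test compound at different concentrations for 36 h. Cells were PBS-washed, stained with DAPI in PBS and imaged by fluorescence microscopy at 10x and 1.6×10x. Apoptotic nuclei were scored by morphology and expressed as percentage of cells.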

Assay [4] deals with A431 cells. The assay is described as follows: DAPI staining of apoptotic nuclei, A431. Format: cell-based, human. The essentials:
as §3

Where [5] appears, read: A375, treated 36 hours at ½IC50.
Setting [6] is: A431, treated 36 hours at ½IC50.

With `COc1cccc2c1C(=O)c1c(O)c3c(c(O)c1C2=O)C[C@@](O)(C(=O)CO)C[C@@H]3O[C@H]1C[C@H](N)[C@H](O)[C@H](C)O1` [Doxorubicin, reference compound], the IC50 in the assay on A431 cells [1] was determined as 0.37 ± 0.02 µM; in the assay with SK-Mel-28 cells, 0.23 ± 0.06 µM; in the assay with HaCaT, 0.07 ± 0.01 µM; in the assay on A375 cells [2], 0.1 ± 0.01 µM. The selectivity index in the assay with A431 cells [1] was 0.2.
Turning to `O=c1c(O)c(-c2ccccc2)oc2ccccc12` [F1, 3-Hydroxy-2-phenyl-4H-chromen-4-one], the IC50 with A431 cells [1] turned out to be 15 ± 0.04 µM; in the assay on SK-Mel-28 cells, 21 ± 1 µM; with HaCaT, 38 ± 0.02 µM; in the assay with Melanocyte, 27 ± 0.9 µM; with A375 cells [2], 14 ± 0.8 µM; in the assay on UWBCC1 cells, 12 ± 0.8 µM. Moreover, the selectivity index is 2.5 in the assay with A431 cells [1], 1.2 in the assay with SK-Mel-28 cells, 1.9 in the assay on A375 cells [2] and 3.2 with UWBCC1 cells.
For `COc1cccc(-c2oc3ccccc3c(=O)c2O)c1` [F2, 3-Hydroxy-2-(3-methoxyphenyl)-4H-chromen-4-one], the IC50 with A431 cells [1] was found to be 21 ± 16 µM; in the assay with A375 cells [2] it was 28 ± 2.3 µM.
Turning to `O=c1c(O)c(-c2ccc(SC(F)(F)F)cc2)oc2ccccc12` [F3, 3-Hydroxy-2-(4-((trifluoromethyl)thio)phenyl)-4H-chromen-4-one], the IC50 with A431 cells [1] came out at 9.7 ± 2.3 µM; in the assay on SK-Mel-28 cells, 5.2 ± 1.7 µM; in the assay on HaCaT, 27 ± 0.7 µM; with Melanocyte, 31 ± 0.74 µM; in the assay on A375 cells [2] it was 14 ± 0.2 µM. Further, the selectivity index is reported as 2.8 with A431 cells [1], 6.0 in the assay with SK-Mel-28 cells and 2.2 in the assay with A375 cells [2].
Turning to `O=c1c(O)c(-c2ccc(Br)cc2Cl)oc2ccccc12` [F4, 2-(4-Bromo-2-chlorophenyl)-3-hydroxy-4H-chromen-4-one], the IC50 with A431 cells [1] was 61 ± 30 µM; with A375 cells [2], over 100 µM.
The corresponding values for `O=c1c(O)c(-c2ccc(C(F)(F)F)cc2C(F)(F)F)oc2ccccc12` [F5, 2-(2,4-Bis(trifluoromethyl)phenyl)-3-hydroxy-4H-chromen-4-one] are over 100 µM and 95 ± 12 µM.
On to `O=c1c(O)c(-c2cc(C(F)(F)F)cc(C(F)(F)F)c2)oc2ccccc12` [F6, 2-(3,5-Bis(trifluoromethyl)phenyl)-3-hydroxy-4H-chromen-4-one], for which the IC50 is 8.6 ± 0.5 µM with A431 cells [1]; over 100 µM against CDK2/Cyclin A; 27 ± 4.1 µM with SK-Mel-28 cells; 31 ± 1.9 µM in the assay with HaCaT; 26 ± 1.3 µM in the assay on Melanocyte; 7 ± 0.32 µM in the assay on A375 cells [2]. In addition, the results for the IC50 on c-Kit and in the assay on UWBCC1 cells were over 100 µM and 6.6 ± 0.79 µM, respectively. Besides, the selectivity index with A431 cells [1] is listed as 3.6; in the assay on A375 cells [2], 3.7; in the assay on UWBCC1 cells, 4.7.
For the compound `O=c1c(O)c(-c2ccc(OCc3ccccc3)cc2)oc2ccccc12` [F7, 2-(4-(Benzyloxy)phenyl)-3-hydroxy-4H-chromen-4-one], the IC50 in the assay on A431 cells [1] was over 100 µM; with A375 cells [2] it was 88 ± 35 µM.
Take `COc1ccc(-c2oc3cc(C)ccc3c(=O)c2O)c(Br)c1OC` [F10, 2-(2-Bromo-3,4-dimethoxyphenyl)-3-hydroxy-7-methyl-4H-chromen-4-one]: the results for the IC50 in the assay on A431 cells [1], in the assay on A375 cells [2] and in the assay on UWBCC1 cells were 36 ± 0.1 µM, 31 ± 13 µM and 11 ± 5 µM, respectively.
Regarding `Cc1ccc2c(=O)c(O)c(-c3ccc(C(C)(C)C)cc3)oc2c1` [F11, 2-(4-(Tert-butyl)phenyl)-3-hydroxy-7-methyl-4H-chromen-4-one], the IC50 with A431 cells [1] was determined as 4.7 ± 0.9 µM; against CDK2/Cyclin A it was 32.5 µM; in the assay with SK-Mel-28 cells, 18 ± 2 µM; in the assay with HaCaT, 25 ± 0.78 µM; in the assay on Melanocyte it was 26 ± 1.1 µM; in the assay with A375 cells [2], 11 ± 2 µM. Inhibition with UWBCC1 cells was half-maximal at 9.7 ± 0.6 µM (IC50). Further, the selectivity index with A431 cells [1] stood at 4.7; with SK-Mel-28 cells, 1.4; in the assay on A375 cells [2] it was 2.4; in the assay with UWBCC1 cells, 2.3. In addition, the “inhibition of mTOR kinase activity (in words)” value against mTOR/FRAP1 is on record as “did not substantively inhibit”.
As to `COc1ccc2c(=O)c(O)c(-c3ccc(Br)cc3)oc2c1` [F12, 2-(4-Bromophenyl)-3-hydroxy-7-methoxy-4H-chromen-4-one], the IC50 with A431 cells [1] and in the assay on A375 cells [2] was over 100 µM each time.
As to `COc1ccc2c(=O)c(O)c(-c3ccc(C(C)(C)C)cc3)oc2c1` [F13, 2-(4-(Tert-butyl)phenyl)-3-hydroxy-7-methoxy-4H-chromen-4-one], the IC50 is over 100 µM in the assay on A431 cells [1] and 28 ± 24 µM with A375 cells [2].
The corresponding values for `COc1cccc(-c2oc3cc(Br)ccc3c(=O)c2O)c1` [F15, 7-Bromo-3-hydroxy-2-(3-methoxyphenyl)-4H-chromen-4-one] are over 100 µM and over 100 µM.
As to `COc1ccc(-c2oc3ccc(Br)cc3c(=O)c2O)cc1OC` [F16, 6-Bromo-2-(3,4-dimethoxyphenyl)-3-hydroxy-4H-chromen-4-one], the figures for the IC50 in the assay on A431 cells [1], with A375 cells [2] and in the assay on UWBCC1 cells were over 100 µM, 79.5 ± 9 µM and 40 ± 0.89 µM, respectively.
As to `Cc1cc2oc(-c3ccc(C(C)(C)C)cc3)c(O)c(=O)c2cc1Cl` [F18, 2-(4-(Tert-butyl)phenyl)-6-chloro-3-hydroxy-7-methyl-4H-chromen-4-one], the IC50 in the assay with A431 cells [1] is 24 ± 5.6 µM; in the assay with A375 cells [2] it was over 100 µM.
Regarding `Cc1cc2oc(-c3ccc(OCc4ccccc4)cc3)c(O)c(=O)c2cc1Cl` [F19, 2-(4-(Benzyloxy)phenyl)-6-chloro-3-hydroxy-7-methyl-4H-chromen-4-one], the IC50 was 1.5 ± 0.3 µM in the assay with A431 cells [1]; 1.64 µM against mTOR/FRAP1 (mTOR/FRAP1 IC50, 10-dose, three-fold serial dilution from 100 μM); 12.7 µM on CDK2/Cyclin A; 19 ± 3 µM in the assay with SK-Mel-28 cells; 28 ± 0.31 µM in the assay on HaCaT; 27 ± 1 µM with Melanocyte. Also, the IC50 in the assay on A375 cells [2] is 13 ± 2.6 µM; at c-Kit it was 0.33 µM; with UWBCC1 cells, 1.1 ± 0.4 µM. The selectivity index in the assay with A431 cells [1] came to 19; in the assay with SK-Mel-28 cells, 1.2; in the assay on A375 cells [2], 1.7; with UWBCC1 cells, 25. Besides, the “DAPI (+) apoptotic cells” value with A375 cells [3] (A375, treated 36 hours at IC50) was found to be 13.3%; in the assay on A375 cells [3] (setting [5]), 5.6%; in the assay with A431 cells [4] (A431, treated 36 hours at IC50), 14.2%; in the assay with A431 cells [4] (setting [6]) it was 6.71%.
With `CCOc1ccc(-c2oc3cc(Cl)ccc3c(=O)c2O)cc1F` [F21, 7-Chloro-2-(4-ethoxy-3-fluorophenyl)-3-hydroxy-4H-chromen-4-one], the IC50 in the assay on A431 cells [1] was 8.2 ± 0.2 µM; against CDK2/Cyclin A it was 30.1 µM; with SK-Mel-28 cells it was 12 ± 3 µM; in the assay on HaCaT it was 26 ± 0.4 µM; in the assay with Melanocyte it was 27 ± 0.1 µM; in the assay on A375 cells [2], 8.6 ± 0.4 µM. The IC50 against c-Kit was found to be 0.26 µM. Also, the selectivity index was 3.2 in the assay with A431 cells [1], 2.3 with SK-Mel-28 cells and 3.2 in the assay on A375 cells [2]. Further, at mTOR/FRAP1, the “inhibition of mTOR kinase activity (in words)” value is given as “did not substantively inhibit”. Further, the “DAPI (+) apoptotic cells” value came out at 5.4% in the assay with A375 cells [3] (setting [5]); 14.4% in the assay on A431 cells [4] (A431, treated 36 hours at IC50); 8.8% with A431 cells [4] (setting [6]).
As to `COc1cc(-c2oc3ccc(F)cc3c(=O)c2O)cc(OC)c1OC` [F22, 6-Fluoro-3-hydroxy-2-(3,4,5-trimethoxyphenyl)-4H-chromen-4-one], the IC50 was 13 ± 2.6 µM in the assay on A431 cells [1]; 23 ± 1.9 µM in the assay on HaCaT; 24 ± 1.6 µM in the assay with Melanocyte; 15 ± 1.9 µM in the assay with A375 cells [2]; 11 ± 2 µM with UWBCC1 cells. The selectivity index in the assay with A431 cells [1] was 1.8; in the assay on A375 cells [2], 1.6; with UWBCC1 cells it was 2.1.
As to `COc1cc(OC)c(-c2oc3ccccc3c(=O)c2O)cc1OC` [F23, 3-Hydroxy-2-(2,4,5-trimethoxyphenyl)-4H-chromen-4-one], the IC50 in the assay on A431 cells [1] came out at 12 ± 1.9 µM; in the assay with SK-Mel-28 cells it was 19 ± 3 µM; in the assay with HaCaT, 24 ± 1.4 µM; in the assay with Melanocyte it was 22 ± 1 µM; in the assay with A375 cells [2] it was 13 ± 3.1 µM; in the assay with UWBCC1 cells, 9.4 ± 1.4 µM. Besides, the selectivity index in the assay with A431 cells [1] was determined as 2.0; in the assay on SK-Mel-28 cells, 1.6; in the assay with A375 cells [2], 1.7; in the assay on UWBCC1 cells, 2.6.
For `COc1cc(OC)c(-c2oc3cc(Cl)ccc3c(=O)c2O)cc1OC` [F24, 7-Chloro-3-hydroxy-2-(2,4,5-trimethoxyphenyl)-4H-chromen-4-one], the IC50 with A431 cells [1] and in the assay on A375 cells [2] was over 100 µM throughout.

Usually IC50 stands for the point on the concentration scale where inhibition reaches its midpoint. A high value points to weaker potency.
